T1: hCBS (human cystathionine β-synthase) (Homo sapiens, UniProt P35520)
T1 sequence (P35520 1-551): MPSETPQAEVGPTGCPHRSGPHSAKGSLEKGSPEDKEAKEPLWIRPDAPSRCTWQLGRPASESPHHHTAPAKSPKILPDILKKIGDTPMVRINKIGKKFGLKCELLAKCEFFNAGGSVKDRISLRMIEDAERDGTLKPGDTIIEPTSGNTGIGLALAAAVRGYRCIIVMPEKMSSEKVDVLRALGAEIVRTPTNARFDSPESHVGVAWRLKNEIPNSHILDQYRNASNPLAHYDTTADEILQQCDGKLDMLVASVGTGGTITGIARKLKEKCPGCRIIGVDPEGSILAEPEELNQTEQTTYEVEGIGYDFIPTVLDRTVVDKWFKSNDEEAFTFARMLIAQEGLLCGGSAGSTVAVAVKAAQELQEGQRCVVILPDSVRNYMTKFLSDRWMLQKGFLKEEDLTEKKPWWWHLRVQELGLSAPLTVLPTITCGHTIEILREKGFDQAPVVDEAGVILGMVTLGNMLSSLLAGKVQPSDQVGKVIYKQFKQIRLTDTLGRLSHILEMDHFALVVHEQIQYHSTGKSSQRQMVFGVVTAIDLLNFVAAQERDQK

T2: Human cystathionine beta-synthase (human), P35520
T2 chain: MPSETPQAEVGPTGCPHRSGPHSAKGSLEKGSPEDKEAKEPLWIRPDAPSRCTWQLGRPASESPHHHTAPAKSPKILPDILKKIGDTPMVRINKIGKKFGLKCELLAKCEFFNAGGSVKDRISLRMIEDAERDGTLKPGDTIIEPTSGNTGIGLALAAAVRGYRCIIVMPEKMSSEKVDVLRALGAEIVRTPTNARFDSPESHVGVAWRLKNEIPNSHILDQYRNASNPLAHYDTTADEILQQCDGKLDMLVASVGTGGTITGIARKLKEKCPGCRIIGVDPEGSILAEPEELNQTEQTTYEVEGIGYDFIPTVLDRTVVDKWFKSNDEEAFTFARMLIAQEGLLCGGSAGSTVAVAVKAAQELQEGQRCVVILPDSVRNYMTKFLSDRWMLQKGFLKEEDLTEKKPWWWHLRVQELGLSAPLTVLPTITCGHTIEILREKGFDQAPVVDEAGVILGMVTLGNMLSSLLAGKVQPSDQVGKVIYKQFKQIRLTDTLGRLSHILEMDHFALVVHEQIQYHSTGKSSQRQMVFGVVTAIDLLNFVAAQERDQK


Experiments:
[1] = target: T1, hCBS (human cystathionine β-synthase); experiment: radioisotope CBS activity assay with L-[U-14C]serine; type: biochemical
[2] = target: T1, hCBS (human cystathionine β-synthase); experiment: isothermal titration calorimetry, two independent types of sites model; type: binding
Procedure, shortened: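 Purified human CBS in 20 mM Hepes pH 7.4 titrated with SAM by ITC. Without salt: 8 μM tetramer, 50 injections of 0.7 mM SAM spaced 150 s. With 200 mM NaCl: 20 μM tetramer, 19 injections of 1.06 mM SAM spaced 250 s. Isotherms fitted to a two independent types of sites model; salt titrations repeated in four independent experiments.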

[3] = target: T2, Human cystathionine beta-synthase …; experiment: dynamic light scattering; conditions: remark: other sources report otherwise

EC50 [1] [nM] | Kd [2] [nM] | stoichiometry N [3] | Molecule
3700 ± 200 | 13 | – | C[S+](CC[C@H](N)C(=O)O)C[C@H]1O[C@@H](n2cnc3c(N)ncnc32)[C@H](O)[C@@H]1O (stereo partly drawn) [SAM]
– | – | 4 | Human cystathionine beta-synthase, P35520 1-551 (enzyme) MPSETPQAEVGPTGCPHRSGPHSAKGSLEKGSPEDKEAKEPLWIRPDAPSRCTWQLGRPASESPHHHTAPAKSPKILPDILKKIGDTPMVRINKIGKKFGLKCELLAKCEFFNAGGSVKDRISLRMIEDAERDGTLKPGDTIIEPTSGNTGIGLALAAAVRGYRCIIVMPEKMSSEKVDVLRALGAEIVRTPTNARFDSPESHVGVAWRLKNEIPNSHILDQYRNASNPLAHYDTTADEILQQCDGKLDMLVASVGTGGTITGIARKLKEKCPGCRIIGVDPEGSILAEPEELNQTEQTTYEVEGIGYDFIPTVLDRTVVDKWFKSNDEEAFTFARMLIAQEGLLCGGSAGSTVAVAVKAAQELQEGQRCVVILPDSVRNYMTKFLSDRWMLQKGFLKEEDLTEKKPWWWHLRVQELGLSAPLTVLPTITCGHTIEILREKGFDQAPVVDEAGVILGMVTLGNMLSSLLAGKVQPSDQVGKVIYKQFKQIRLTDTLGRLSHILEMDHFALVVHEQIQYHSTGKSSQRQMVFGVVTAIDLLNFVAAQERDQK
